# Data: the EternaBench riboswitch data
# Tests used:
# [1] = system: MS2 coat protein; assay: apparent Kd, MS2 coat protein; higher = weaker binding; RNA-MaP array
# In short: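 Apparent Kd is the median of per-cluster binding-curve fits for designed RNAs transcribed from sequenced DNA templates on an Illumina sequencing chip. The RNAs were incubated at room temperature with fluorescently labeled MS2 coat protein at 1.5 nM to 3 μM, with or without input ligand, and designs measured on fewer than 10 clusters were excluded.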
# [2] = system: MS2 coat protein; assay: apparent Kd, MS2 coat protein; higher = weaker binding; RNA-MaP array; FMN 200 µM where present
# In short: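 Green signal from SNAP-549-labelled MS2 coat protein was normalised to red-channel RNA signal and to the median Fmax of control clusters. The protein was titrated from 0.7 or 1.5 nM, doubling to 3 µM, without and then with constant ligand, over designs transcribed by stalled E. coli RNA polymerase on Illumina sequencing-chip clusters, in 100 mM Tris-HCl pH 7.5, 80 mM KCl, 4 mM MgCl2, BSA, DTT, yeast tRNA and Tween-20. The apparent Kd is the median of filtered per-cluster binding-curve fits.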
# [3] = designed as: ON switch for flavin mononucleotide, no ligand
# [4] = ligand present: flavin mononucleotide, designed as: ON switch for flavin mononucleotide
# [5] = designed as: OFF switch for flavin mononucleotide, no ligand
# [6] = ligand present: flavin mononucleotide, designed as: OFF switch for flavin mononucleotide
sequence,measurement,setting,value
AGCCUGGAAGCAGGAUAUGGGAUACAUGAGGAUCACCCAUGUAAGAUAAUAGGGCAACGAAGAAGCCAGAAGGGCUCGAGGUAA,apparent Kd,[1]; [3],16.2 nM
same,apparent Kd,[1]; [4],13.1 nM
GAACAUGAGGAUCACCCAUGUGCUAUUGGGAAUCGCGCUACAUAGGAUAUAGAGGCGACUGUACUCUAGAAGGAUGCUAGUUUC,apparent Kd,[1]; [5],38.3 nM
same,apparent Kd,[1]; [6],37.8 nM
CAUUACCAUGUUAGGAUAUCCUGCGGAAUUGCCCUGGAGAAGGAACAUGAGGAUCACCCAUGUGCACAAACAAC,apparent Kd,[1]; [5],17.6 nM
same,apparent Kd,[1]; [6],26.1 nM
CUCCUACAUGAGGAUCACCCAUGUGAGGAUAUCUCCCAGUGGGAAUAGUUUCCAUGGAAGAGAAGGCACAGUGA,apparent Kd,[1]; [5],24.4 nM
same,apparent Kd,[1]; [6],30.9 nM
GGAAUGUCGUAGGAUAUAUGAUCUGUAAGGUAGAUAGAAGGACGAACAUGAGGAUCACCCAUGUGGAGGAUGUU,apparent Kd,[1]; [5],15.5 nM
same,apparent Kd,[1]; [6],27.5 nM
CGCCGUGAUUAGAAGGGUGGUGGGAAUCUUAUCACAGGAUAUAAAUAGGGCCGCUACAUGAGGAUCACCCAUGUCCUCCGGUCA,apparent Kd,[1]; [5],200 nM
same,apparent Kd,[1]; [6],165 nM
ACCAGUAAAUAGCAAUCACAUGAGGAUCACCCAUGUACUGACAAGGAUAUAGUCUAAGAAUAGUGCUAGAAGGUGUUUCCCUAA,apparent Kd,[1]; [3],168 nM
same,apparent Kd,[1]; [4],101 nM
CUUCUGAAAGCAAUGGGAUCUGUUAUUGAUACCAGCAUCUGAUUUUGCCCUUGGCAGCAAGAAACAUGAGGAUCACCCAUGUGGC,apparent Kd,"[1]; designed as: OFF switch for theophylline, no ligand",19.5 nM
same,apparent Kd,"[1]; ligand present: theophylline, designed as: OFF switch for theophylline",61.2 nM
GACGAGGAACCAAAGGAUAUACACAUAAACACAUGAGGAUCACCCAUGUAUUAGAGGAUAAACAUGUAGAAGGUUGAUACGGCGUG,apparent Kd,[1]; [3],48.7 nM
same,apparent Kd,[1]; [4],36.9 nM
UUUGUAUAGCAGAAGGCGUUAUUAGGAUGGCUACGAGGAUAUGCGGUACUCUAUUAGUACAUGAGGAUCACCCAUGUGUGGGCC,apparent Kd,[1]; [3],214 nM
same,apparent Kd,[1]; [4],145 nM
CGAGCAAGAGGAUAUACGAAGACGGUAUGAGUCAACCUCAAACAUGAGGAUCACCCAUGUAGAAGGCUUCUCAU,apparent Kd,[1]; [5],7.46 nM
same,apparent Kd,[1]; [6],9.74 nM
UAAGGACUUAUAGGAUAUGCAAACAUGAGGAUCACCCAUGUGAACCACGAAAUGACGCAGAAUAAGCAGAAGGAUAGUACGUAC,apparent Kd,[1]; [3],32.7 nM
same,apparent Kd,[1]; [4],25.5 nM
CCACUACAUGAGGAUCACCCAUGUCAGGAUAUCAACCACGCCUCUCCUUGGACGUAGAUGAGAAGGGACGUGGG,apparent Kd,[1]; [5],16.7 nM
same,apparent Kd,[1]; [6],28.2 nM
AUACCAACGGUCAGGAUAUAGGUAACAAGGAAAGACUAGAAGGGACAUGAGGAUCACCCAUGUUUUAACAUGAU,apparent Kd,[1]; [5],7.28 nM
same,apparent Kd,[1]; [6],6.89 nM
GCUCUGUCAGGAUAUAGGACGGCAACAGGCAAACUAAGCAACUAGAAGGGACAUGAGGAUCACCCAUGUAGCGC,apparent Kd,[1]; [5],9.33 nM
same,apparent Kd,[1]; [6],9.2 nM
AGUGGGUAUGGGCAGGAUAUACGUCGGGCGACAUGAGGAUCACCCAUGUUGGGCGGUGAAGUUGAGUAGAAGGGCCUCCGCCCGAA,apparent Kd,[1]; [3],54.6 nM
same,apparent Kd,[1]; [4],12.1 nM
GUGUUACAUGAGGAUCACCCAUGUGUCUGAUGUCAAGGAUAUGACUCUUCCUUCACAAAGUCAGAAGGUGAUAUCA,apparent Kd,[1]; [3],66.2 nM
same,apparent Kd,[1]; [4],12.8 nM
UAAGCACAUGAGGAUCACCCAUGUAAGGAUAUCCGAUCAUGCAAUCCGGAGAUCACAAGGAGAAGGUACAUGCA,apparent Kd,[1]; [5],29.6 nM
same,apparent Kd,[1]; [6],33.3 nM
AUUGUGUAAGGAUAUUAUAGAAGAGGUAGGCAACUUCUGAAUAAGAAGGUACAUGAGGAUCACCCAUGUUCAAU,apparent Kd,[1]; [5],11.7 nM
same,apparent Kd,[1]; [6],12.1 nM
UAAAUGUUUUAGAAGGGAUAAUGCGGCAUUGAAUCAGGAUAUAAAGCUAUAAACACAUGAGGAUCACCCAUGUCCCAGGUUAAA,apparent Kd,[1]; [3],477 nM
same,apparent Kd,[1]; [4],143 nM
AGCAUCGCAGGAUAUACAUGAGGAUCACCCAUGUAAAAUAACAAACUUGAACCUGCAAGUAGAAGGGCGUAACG,apparent Kd,[1]; [5],8.31 nM
same,apparent Kd,[1]; [6],7.87 nM
GUUUCCUCAGGAUAUUACUGCCGGGACAUGAGGAUCACCCAUGUGGCCUCCGUAAGGCUAUAAGAAGGGAGGCGUC,apparent Kd,[1]; [5],111 nM
same,apparent Kd,[1]; [6],157 nM
UUGGCACGGACGGCCGCCACUCUUUCACAUGAGGAUCACCCAUGUUAUCUAGUCCUCAGCAGAAAGAGGACCGGGUCGGAGUUGG,apparent Kd,"[1]; designed as: OFF switch for tryptophan, no ligand",126 nM
same,apparent Kd,"[1]; ligand present: tryptophan, designed as: OFF switch for tryptophan",122 nM
AAGGACUGUAAUAAUGUAGAAAUACAUGAGGAUCACCCAUGUAAGGAUAUCGUCAGGAAUACUGACGAGAAGGUACAUCAGUCC,apparent Kd,[2]; [6],25.8 nM
ACAUGAGGAUCACCCAUGUAGAAUGAAGAAGGUAGAUACUUGAGGCUCACCCAUGUACAUGGGACUAAGGAUAUUCUAAUAAUU,apparent Kd,[2]; [3],42.7 nM
same,apparent Kd,[2]; [4],27.7 nM
GCAUUUUAUGCAGGAUAUUGUCUUUGGAUUAAACAAGAAGGGCAUAACAUGAGGAUCACCCAUGUUUUAUAGGUAUAUAUGUUC,apparent Kd,[2]; [5],14.2 nM
same,apparent Kd,[2]; [6],21.6 nM
GUUAUAAUUGAAGGAUAUCUAUAUCCAACAUGAGGAUCACCCAUGUUGAGGAUCACCCAUGUAAAGGAGAAGGUUAAUUAUAAU,apparent Kd,[2]; [3],84.2 nM
same,apparent Kd,[2]; [4],25.2 nM
AGUCGGAGCAGAGGAUAUACAUGAGGAUCACCCAUGUAAUAAAUCCAAGCCUGGAAACAGGCAAUGUAGAAGGCUGCUCCGACA,apparent Kd,[2]; [5],16.8 nM
same,apparent Kd,[2]; [6],78.8 nM
UGGUACUAGGGAGGAUAUGGGAAGAUACAUGAGGAUCACCCAUGUUUAAGAAUGCCGAGACGCAACUAGAAGGCCCUAGUACCU,apparent Kd,[2]; [3],354 nM
same,apparent Kd,[2]; [4],20.9 nM
GUCCGAAGGGAGAAGGGCUAGGAGGUCCAGCUUAUGUGUGUUGCAACAUGAGGAUCACCCAUGUAGCAGGAUAUCCCUUGUACA,apparent Kd,[2]; [5],54.2 nM
same,apparent Kd,[2]; [6],267 nM
CGCACGAGGCAAGGAUAUGCUGACAUGAGGAUCACCCAUGUGAGCAUGGGUCUGGUACGGGAUCAGCAGAAGGUGCACCGAGGU,apparent Kd,[2]; [5],18.5 nM
same,apparent Kd,[2]; [6],18.8 nM
CAAAGGUGAGGAUAUACAUAACUAUGACGAAAGUCAUAAACACAUGAGGAUCACCCAUGUAGAAGGCACCACAA,apparent Kd,[2]; [5],26.3 nM
same,apparent Kd,[2]; [6],37.9 nM
UUGGCCGUCGUAGGAUAUGUAGGAUAUUCCUACAUGAGGAUCACCCAUGUUGACAUGGAAGAAGGACAGAAGGACGAUGUCCAU,apparent Kd,[2]; [3],365 nM
same,apparent Kd,[2]; [4],4.87 nM
AGCUGUGGCCGAGGAUAUCUAAACCUUCAAACCGAAAUAUAAUCGGACAUGAGGAUCACCCAUGUAGAGAAGGCGGUCUCAGCA,apparent Kd,[2]; [5],13.3 nM
same,apparent Kd,[2]; [6],28.8 nM
CGAAGUACGUAAGGAUAUACCGUGAGGACAACGGUAGAAGGUACAACAACAUGAGGAUCACCCAUGUGGACCUCUCGGCGUUGU,apparent Kd,[2]; [5],394 nM
same,apparent Kd,[2]; [6],617 nM
UGAUACUGAGAGAAGGUUCAAACUACAUAUUGCAUACAUGAGGAUCACCCAUGUUGGUGAAUAAGAAAGGAUAUUUUACUAUAU,apparent Kd,[2]; [5],47 nM
same,apparent Kd,[2]; [6],32.8 nM
